Results from ChEMBL document CHEMBL4689842, “EUbOPEN Chemogenomics Library wave 1” (2021).

System: HEK-293T
Test: Multiplex assay against HEK293T;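 for Population Tubulin-Different-Phenotype (%): share of the cells with healthy nuclei that show this phenotype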
Format: toxicity, cell-based
Conditions: human
How it was run: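 Live cells were stained at seeding with Hoechst33342, BioTracker Green Microtubule Cytoskeleton Dye, MitoTracker Red and Annexin V Alexa Fluor 680. Following compound addition, they were imaged on a CQ1 microscope at 37°C and 5% CO2 and gated by CellPathfinder machine learning into Hoechst high-intensity objects or normal cells, with normal cells split into healthy, pyknosed or fragmented nuclei and pyknosed cells into mitotic or apoptotic. Tubulin, mitochondrial-mass and membrane-permeability phenotypes are per cents of healthy-nucleus cells.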

[1] = 12 h, 1 µM, compound concentration 1 uM, replicate 1
[2] = 12 h, 1 µM, compound concentration 1 uM, replicate 2
[3] = 12 h, 10 µM, compound concentration 10 uM, replicate 1
[4] = 12 h, 10 µM, compound concentration 10 uM, replicate 2
[5] = 24 h, 1 µM, compound concentration 1 uM, replicate 1
[6] = 24 h, 1 µM, compound concentration 1 uM, replicate 2
[7] = 24 h, 10 µM, compound concentration 10 uM, replicate 1
[8] = 24 h, 10 µM, compound concentration 10 uM, replicate 2
[9] = 48 h, 1 µM, compound concentration 1 uM, replicate 1
[10] = 48 h, 1 µM, compound concentration 1 uM, replicate 2
[11] = 48 h, 10 µM, compound concentration 10 uM, replicate 1
[12] = 48 h, 10 µM, compound concentration 10 uM, replicate 2

## COc1cccc([C@@H](C)NCCCc2ccccc2Cl)c1.Cl [TECALCET HYDROCHLORIDE]
[1]
  Population Apoptotic (%): 45%
  Population Fragmented Nuclei (%): 9%
  Population Healthy Nuclei (%): 46%
  Population Hoechst High Intensity Objects (%): 11%
  Population Membrane Permeable-Phenotype (%): 2%
  Population Mitochondria Different-Phenotype (%): 83%
  Population Mitotic Cells (%): 54%
  Population Normal (%): 88%
  Population Pyknosed Nuclei (%): 44%
  Population Tubulin-Different-Phenotype (%): 57%
  Total Cell Count: 333
[2]
  Population Apoptotic (%): 16%
  Population Fragmented Nuclei (%): 3%
  Population Healthy Nuclei (%): 29%
  Population Hoechst High Intensity Objects (%): 3%
  Population Membrane Permeable-Phenotype (%): 11%
  Population Mitochondria Different-Phenotype (%): 45%
  Population Mitotic Cells (%): 83%
  Population Normal (%): 96%
  Population Pyknosed Nuclei (%): 67%
  Population Tubulin-Different-Phenotype (%): 41%
  Total Cell Count: 188
[3]
  Population Apoptotic (%): 80%
  Population Fragmented Nuclei (%): 9%
  Population Healthy Nuclei (%): 29%
  Population Hoechst High Intensity Objects (%): 12%
  Population Membrane Permeable-Phenotype (%): 2%
  Population Mitochondria Different-Phenotype (%): 100%
  Population Mitotic Cells (%): 19%
  Population Normal (%): 87%
  Population Pyknosed Nuclei (%): 60%
  Population Tubulin-Different-Phenotype (%): 93%
  Total Cell Count: 290
[4]
  Population Apoptotic (%): 59%
  Population Fragmented Nuclei (%): 3%
  Population Healthy Nuclei (%): 22%
  Population Hoechst High Intensity Objects (%): 4%
  Population Membrane Permeable-Phenotype (%): 4%
  Population Mitochondria Different-Phenotype (%): 95%
  Population Mitotic Cells (%): 40%
  Population Normal (%): 95%
  Population Pyknosed Nuclei (%): 74%
  Population Tubulin-Different-Phenotype (%): 95%
  Total Cell Count: 222
[5]
  Population Apoptotic (%): 36%
  Population Fragmented Nuclei (%): 8%
  Population Healthy Nuclei (%): 64%
  Population Hoechst High Intensity Objects (%): 9%
  Population Membrane Permeable-Phenotype (%): 2%
  Population Mitochondria Different-Phenotype (%): 73%
  Population Mitotic Cells (%): 63%
  Population Normal (%): 90%
  Population Pyknosed Nuclei (%): 26%
  Population Tubulin-Different-Phenotype (%): 52%
  Total Cell Count: 417
[6]
  Population Apoptotic (%): 27%
  Population Fragmented Nuclei (%): 3%
  Population Healthy Nuclei (%): 50%
  Population Hoechst High Intensity Objects (%): 2%
  Population Membrane Permeable-Phenotype (%): 10%
  Population Mitochondria Different-Phenotype (%): 25%
  Population Mitotic Cells (%): 72%
  Population Normal (%): 97%
  Population Pyknosed Nuclei (%): 46%
  Population Tubulin-Different-Phenotype (%): 44%
  Total Cell Count: 217
[7]
  Population Apoptotic (%): 74%
  Population Fragmented Nuclei (%): 11%
  Population Healthy Nuclei (%): 36%
  Population Hoechst High Intensity Objects (%): 9%
  Population Membrane Permeable-Phenotype (%): 0%
  Population Mitotic Cells (%): 25%
  Population Normal (%): 90%
  Population Pyknosed Nuclei (%): 51%
  Total Cell Count: 307
[8]
  Population Apoptotic (%): 63%
  Population Fragmented Nuclei (%): 4%
  Population Healthy Nuclei (%): 41%
  Population Hoechst High Intensity Objects (%): 5%
  Population Membrane Permeable-Phenotype (%): 1%
  Population Mitochondria Different-Phenotype (%): 100%
  Population Mitotic Cells (%): 36%
  Population Normal (%): 94%
  Population Pyknosed Nuclei (%): 53%
  Population Tubulin-Different-Phenotype (%): 97%
  Total Cell Count: 233
[9]
  Population Apoptotic (%): 20%
  Population Fragmented Nuclei (%): 6%
  Population Healthy Nuclei (%): 81%
  Population Hoechst High Intensity Objects (%): 5%
  Population Membrane Permeable-Phenotype (%): 2%
  Population Mitochondria Different-Phenotype (%): 22%
  Population Mitotic Cells (%): 79%
  Population Normal (%): 94%
  Population Pyknosed Nuclei (%): 11%
  Population Tubulin-Different-Phenotype (%): 23%
  Total Cell Count: 698
[10]
  Population Apoptotic (%): 23%
  Population Fragmented Nuclei (%): 7%
  Population Healthy Nuclei (%): 76%
  Population Hoechst High Intensity Objects (%): 3%
  Population Membrane Permeable-Phenotype (%): 8%
  Population Mitochondria Different-Phenotype (%): 15%
  Population Mitotic Cells (%): 76%
  Population Normal (%): 96%
  Population Pyknosed Nuclei (%): 16%
  Population Tubulin-Different-Phenotype (%): 49%
  Total Cell Count: 383
[11]
  Population Apoptotic (%): 73%
  Population Fragmented Nuclei (%): 15%
  Population Healthy Nuclei (%): 55%
  Population Hoechst High Intensity Objects (%): 10%
  Population Membrane Permeable-Phenotype (%): 1%
  Population Mitochondria Different-Phenotype (%): 94%
  Population Mitotic Cells (%): 26%
  Population Normal (%): 89%
  Population Pyknosed Nuclei (%): 29%
  Population Tubulin-Different-Phenotype (%): 89%
  Total Cell Count: 355
[12]
  Population Apoptotic (%): 58%
  Population Fragmented Nuclei (%): 4%
  Population Healthy Nuclei (%): 62%
  Population Hoechst High Intensity Objects (%): 2%
  Population Membrane Permeable-Phenotype (%): 0%
  Population Mitochondria Different-Phenotype (%): 93%
  Population Mitotic Cells (%): 41%
  Population Normal (%): 97%
  Population Pyknosed Nuclei (%): 33%
  Population Tubulin-Different-Phenotype (%): 96%
  Total Cell Count: 265
